A selection: hits, their analogues and other compounds. The true share with any hit is near 2.3%.
ARFGAP1 inh – inhibitors of rat ARFGAP1 GAP activity, primary screen, biochemical, fluorescence polarization, GDP tracer; Arfgap1-stimulated ARF1 GTP hydrolysis, GDP FP detection; actives 0.26% (n = 360,000); AID 651572, 2012; inhibition, % at 16.5 µM;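 active = inhibition above a per-plate limit, mean inhibition of low control wells plus 3 SD, cut at about 25% in these data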;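 also: 0% = DMSO wells with enzyme and 100% = wells lacking Arfgap1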
Target sequence (Q62848 1-136 limits assumed): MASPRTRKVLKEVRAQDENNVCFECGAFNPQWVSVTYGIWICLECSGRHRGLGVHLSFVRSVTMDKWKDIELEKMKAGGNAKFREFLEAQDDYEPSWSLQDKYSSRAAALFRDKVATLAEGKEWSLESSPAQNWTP
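Assay system: purified rat His6-Arfgap1 residues 1-136 (GAP domain); Reagent: human Δ17 ARF1 bound to GTP; Dosing: 16.5 µM single point, 1.26% DMSO; Times: GTP hydrolysis reaction 2 h at 25 °C; Signal: FP, GDP Alexa 633 tracer displaced from anti-GDP antibody, 620/688 nm; Measure: % inhibition from polarization.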
ASAP1 GAP inh – inhibitors of human ASAP1 ArfGAP activity, primary screen, biochemical, fluorescence polarization; ASAP1-stimulated ARF1 GTP hydrolysis, GDP FP detection; inhibition, % at 16.5 µM; actives 0.19% (n = 360,000); Arf-GAP with SH3 domain, ANK repeat and PH domain-containing protein 1 (Homo sapiens), …; AID 624377, 2012; in the data active = inhibition above about 25%;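 also: 0% = vehicle with enzyme and substrate and 100% = no enzyme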
SKKanGAS inh – S. pyogenes SKKanGAS growth inhibitors in kanamycin, primary screen, streptokinase expression inhibitor project, SKKanGAS strain, BacTiter-Glo luminescence; actives 1.3% (n = 300,000); AID 1662, 2009; 6 h; inhibition, % at 7.5 µM;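 active = mean replicate score, as percent of positive control median, at least 50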;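 also: strain carries kanamycin resistance gene driven by streptokinase promoter and grows in 40 µg/ml kanamycin; loss of luminescence reflects streptokinase promoter inhibition or plain growth inhibition; 0% = median of DMSO wells and 100% = positive control at its reference dose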
HGIII-sPLA2 inh – human group III sPLA2 inhibitors, primary screen, biochemical, QFRET, BODIPY PC-A2 liposome substrate; Group 3 secretory phospholipase A2 (Homo sapiens), Q9NZ20; QFRET BODIPY PC-A2 liposome hydrolysis, fluorescence; inhibition, % at 12.2 µM; actives 0.56% (n = 370,000);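 active = inhibition above mean plus 3 SD of compounds lying within the high and low control bounds, cut at about 19% in these data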;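 also: 0% = median of test compound wells and 100% = no enzyme DMSO wells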
Target sequence (Q9NZ20 whole entry, looked up): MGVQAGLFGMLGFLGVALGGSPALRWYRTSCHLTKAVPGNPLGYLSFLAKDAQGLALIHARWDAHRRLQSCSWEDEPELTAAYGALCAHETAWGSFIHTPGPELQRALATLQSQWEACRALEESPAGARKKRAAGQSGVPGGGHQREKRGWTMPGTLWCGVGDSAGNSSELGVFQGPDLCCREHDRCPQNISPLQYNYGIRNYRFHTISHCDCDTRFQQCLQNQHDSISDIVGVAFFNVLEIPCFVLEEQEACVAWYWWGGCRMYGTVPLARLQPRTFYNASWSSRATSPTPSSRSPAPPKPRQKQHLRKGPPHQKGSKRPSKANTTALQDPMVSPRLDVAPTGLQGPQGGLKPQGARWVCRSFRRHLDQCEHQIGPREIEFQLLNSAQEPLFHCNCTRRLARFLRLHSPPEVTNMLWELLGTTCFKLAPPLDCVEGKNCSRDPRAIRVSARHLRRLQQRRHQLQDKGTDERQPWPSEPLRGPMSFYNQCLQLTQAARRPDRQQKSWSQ
Calb FLC – C. albicans growth inhibition with fluconazole, primary screen, CaCi-2 strain, Alamar Blue fluorescence; C. albicans CaCi-2 + fluconazole, 48 h; growth inhibition, % (concentration not given with the values); actives 0.57% (n = 300,000);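 active = growth inhibition above about 58% in most replicates, limit read from the data, passing the limit was not always enough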;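 also: all wells also contain fluconazole at 8 µg/ml as a sub-toxic cotreatment; 0% = median of DMSO wells and 100% = median of geldanamycin control wells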
Numbers without * were called inactive.

Screening CSCCC(NC(=O)COc1ccccc1)C(=O)OCCOc1ccc(C)cc1 (centres undefined) returned ARFGAP1 inh -3, ASAP1 GAP inh -7 and HGIII-sPLA2 inh -8.
`Cc1[nH][nH]c(=O)c1C(c1ccc(-c2cccc(Cl)c2)o1)c1c(C)[nH][nH]c1=O` gave SKKanGAS inh 5 and Calb FLC -3.
O=c1cc(-c2ccccc2Cl)oc2ccc([N+](=O)[O-])c(O)c12 was read as ARFGAP1 inh -16, ASAP1 GAP inh -11, SKKanGAS inh 87*, HGIII-sPLA2 inh 3 and Calb FLC -4.
Screening COC(=O)[C@]12C[C@H](CC(=O)N3CCSCC3)C(=O)N(Cc3ccco3)C1=C[C@H](C1CCCC1)O[C@@H]2C returned HGIII-sPLA2 inh -2.
Screening CC(C)c1nc(NCc2ccccc2)c(C#N)c2c1CCCC2 returned ARFGAP1 inh -5, ASAP1 GAP inh -2, SKKanGAS inh 79*, HGIII-sPLA2 inh 8 and Calb FLC -1.
For COc1ccc(-c2nn(-c3ccccc3)cc2C(=O)NC(=S)NNC(=O)c2ccncc2)cc1 the results were ARFGAP1 inh -6, ASAP1 GAP inh 4, SKKanGAS inh 89*, HGIII-sPLA2 inh 14 and Calb FLC -5.
Screening COc1ccc(Nc2nc(-c3ccccc3)c3ccccc3n2)cc1 returned ARFGAP1 inh 16, ASAP1 GAP inh 4, SKKanGAS inh -20, HGIII-sPLA2 inh 5 and Calb FLC 6.
Screening O=c1[nH][nH]cc1C=Nc1ccccc1O returned ARFGAP1 inh 6, ASAP1 GAP inh -4, SKKanGAS inh 0, HGIII-sPLA2 inh 2 and Calb FLC 1.
`CCOC(=O)c1c(NC(=O)c2cccs2)sc2c1CCN(C(=O)OCC)C2` gave ARFGAP1 inh -6, ASAP1 GAP inh -2, SKKanGAS inh 54*, HGIII-sPLA2 inh 8 and Calb FLC -7.
Cc1cc(C)c2c(C(C)(C)C)nn(-c3ccccc3)c2n1 was read as ARFGAP1 inh 5, ASAP1 GAP inh -5, SKKanGAS inh 60*, HGIII-sPLA2 inh -4 and Calb FLC 2.
Screening Cc1ccc(NC(=O)CSc2nnc(-c3cccnc3)n2Cc2ccco2)c(C)c1 returned HGIII-sPLA2 inh -1.
Screening Cc1cnc([N+](=O)[O-])n1CCOC(=O)NC(=O)c1ccccc1 returned ARFGAP1 inh 15, ASAP1 GAP inh -3, SKKanGAS inh -1, HGIII-sPLA2 inh 0 and Calb FLC 3.
`CCC(=O)Nc1nc2ccccc2n1CCN1CCOCC1` gave ARFGAP1 inh 12, ASAP1 GAP inh 13, SKKanGAS inh -3, HGIII-sPLA2 inh 9 and Calb FLC -2.
For Cc1cccnc1C(NC(=O)C1CCN(Cc2ccc(Oc3ccccc3)cc2)CC1)c1ccc(F)cc1 (centres undefined) the results were ARFGAP1 inh -4, ASAP1 GAP inh -2 and HGIII-sPLA2 inh -9.
CC1CCCCC1NC(=O)CCn1ccc2cc(S(=O)(=O)N3CCCC3)ccc21 (centres undefined) was read as SKKanGAS inh 50* and Calb FLC -15.
CCOC(=O)c1sc2nc(Cc3ccc(Cl)cc3)[nH]c(=S)c2c1C was read as ARFGAP1 inh 6, ASAP1 GAP inh 5, SKKanGAS inh 58*, HGIII-sPLA2 inh -3 and Calb FLC -6.
For Clc1cc(Cl)cc(CNC2CCC23CCC(c2ccccc2)CC3)c1 (centres undefined) the results were HGIII-sPLA2 inh 5.
Screening COc1cc(-c2c(C#N)c(N)nc3c2c(C)nn3-c2ccc(C)c(C)c2)cc(OC)c1OC returned ARFGAP1 inh 5, ASAP1 GAP inh 5, SKKanGAS inh 50*, HGIII-sPLA2 inh -11 and Calb FLC 8.
Screening Cc1ccc2nc(N3C(=O)C(O)=C(C(=O)c4cc5ccccc5o4)C3c3cccs3)sc2c1 (centres undefined) returned SKKanGAS inh 104* and Calb FLC 43.
For O=C(N/N=C\c1cc(Br)ccc1O)c1ccc(S(=O)(=O)N2CCCCC2)cc1 the results were ARFGAP1 inh -9, ASAP1 GAP inh 10, SKKanGAS inh 106*, HGIII-sPLA2 inh -2 and Calb FLC -17.
`Cc1cccc(/C=C2\Sc3ccc(C(=O)N4CCCCC4)cc3N(C)C2=O)c1` gave ARFGAP1 inh -5, ASAP1 GAP inh -5, SKKanGAS inh 2, HGIII-sPLA2 inh -11 and Calb FLC -7.
Screening COc1ccc(OCC(=O)NNC(=S)NC(=O)C2CC2)cc1 returned ARFGAP1 inh -5, ASAP1 GAP inh -9, SKKanGAS inh 63*, HGIII-sPLA2 inh 14 and Calb FLC 14.
`O=C1NC(=O)C2(CCOc3ccc(F)cc32)N1` (centres undefined) gave ARFGAP1 inh 0, ASAP1 GAP inh 0 and HGIII-sPLA2 inh 5.
Screening Nn1c(SCC(=O)N2CCOCC2)nnc1-c1n[nH]c2c1CCC2 returned HGIII-sPLA2 inh 1.
For CCOC(=O)Cc1c(C)nc2c(-c3cccc(Br)c3)c[nH]n2c1=O the results were ARFGAP1 inh 2, ASAP1 GAP inh -13, SKKanGAS inh 95*, HGIII-sPLA2 inh -21 and Calb FLC -12.
Screening Cc1ccc(-c2cc(-c3ccccc3)nc(N(C)N)n2)cc1 returned ARFGAP1 inh 24, ASAP1 GAP inh 2, SKKanGAS inh 68*, HGIII-sPLA2 inh -2 and Calb FLC 4.
Screening COc1cccc(-c2ccc(NC(=O)C3CCCN(Cc4ccccn4)C3)cc2)c1 (centres undefined) returned ARFGAP1 inh 1, ASAP1 GAP inh -11 and HGIII-sPLA2 inh -10.
`COc1cc(-c2c(C(=O)c3ccccc3)[nH]c(N)c2C(N)=O)ccc1F` gave ARFGAP1 inh -3, ASAP1 GAP inh -7 and HGIII-sPLA2 inh 10.
For Cc1ccc(NC(=O)CSc2nc(C)cc(=O)[nH]2)c(C)c1 the results were HGIII-sPLA2 inh -2.
